In one experiment the test system is ASIC current. As to conditions: Wu et al., 2004, cited from earlier work.
The test system of experiment [1] is ASIC currents in cultured hippocampal neurons. Description: ASIC currents in primary cultured hippocampal neurons, whole-cell voltage clamp. As to conditions: for Inhibition (potency), grade in words: diarylamidines of Table 1, cultured hippocampal neurons; for effect on rates of desensitization of ASIC currents: sub-maximal concentrations. Format: cell-based, mouse.

Another experiment concerns the target T1, ASIC1a (Rattus norvegicus, UniProt P55926).
T1 sequence (P55926 1-526): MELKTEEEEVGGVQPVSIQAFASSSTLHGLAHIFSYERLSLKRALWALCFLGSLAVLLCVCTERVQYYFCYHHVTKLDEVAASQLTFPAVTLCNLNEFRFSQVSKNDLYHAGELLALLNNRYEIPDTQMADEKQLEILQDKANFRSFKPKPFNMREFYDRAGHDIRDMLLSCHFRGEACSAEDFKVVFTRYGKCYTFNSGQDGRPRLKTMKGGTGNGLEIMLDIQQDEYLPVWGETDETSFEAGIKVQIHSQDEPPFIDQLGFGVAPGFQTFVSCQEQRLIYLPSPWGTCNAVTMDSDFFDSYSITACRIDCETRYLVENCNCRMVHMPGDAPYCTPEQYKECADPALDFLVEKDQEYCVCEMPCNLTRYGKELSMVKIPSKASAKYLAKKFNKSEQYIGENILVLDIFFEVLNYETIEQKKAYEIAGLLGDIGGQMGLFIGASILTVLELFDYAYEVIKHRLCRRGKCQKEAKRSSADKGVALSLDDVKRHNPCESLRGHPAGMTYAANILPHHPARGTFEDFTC
As to the kind of experiment: ASIC1a currents in oocytes. The experiment is classed as cell-based. To be noted: 100 µM.

Experiment [2] relates to ENaC channels expressed in oocytes. As to the kind of experiment: ENaC current in Xenopus oocytes, two-electrode voltage clamp. To be noted: 100 µM; for effect on ENaC activities: oocytes; for relative current of ENaC with compound: relative to control without diarylamidine, holding -70 mV. Format: cell-based. Summed up:
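Defolliculated (collagenase, 60–120 min) stage V–VI Xenopus laevis oocytes were injected with 1 ng ENaC α/β/γ cRNA and kept 3 days at 19 °C in low-Na+ ringer. Two-electrode voltage clamp at −70 mV, 22–26 °C, in ringer pH 7.4. Amiloride superfusion was replaced by amiloride-free solution, then test compound (100 µM) was applied without amiloride. Amiloride-sensitive current recorded at 1 kHz.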
In general terms: In two-electrode clamp one electrode senses voltage and the other passes current.

A further experiment addresses T2, homomeric ASIC2a (Rattus norvegicus, UniProt Q62962).
T2 sequence (Q62962 1-512): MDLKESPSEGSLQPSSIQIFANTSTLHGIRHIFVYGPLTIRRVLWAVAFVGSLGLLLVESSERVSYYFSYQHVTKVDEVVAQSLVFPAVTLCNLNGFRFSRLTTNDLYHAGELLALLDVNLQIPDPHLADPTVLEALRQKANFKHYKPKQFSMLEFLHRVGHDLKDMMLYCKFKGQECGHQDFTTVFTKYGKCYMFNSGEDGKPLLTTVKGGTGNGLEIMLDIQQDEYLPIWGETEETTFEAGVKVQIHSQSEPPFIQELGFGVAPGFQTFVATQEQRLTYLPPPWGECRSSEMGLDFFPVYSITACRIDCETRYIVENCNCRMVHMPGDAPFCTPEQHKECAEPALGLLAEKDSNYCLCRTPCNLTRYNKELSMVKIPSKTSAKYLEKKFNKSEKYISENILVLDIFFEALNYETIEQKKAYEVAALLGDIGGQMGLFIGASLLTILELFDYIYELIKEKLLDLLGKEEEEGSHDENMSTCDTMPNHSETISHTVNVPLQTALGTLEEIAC
Description: ASIC2a current in transfected CHO cells, patch clamp. Format: cell-based. To be noted: pH 5, read-out: inhibition of ASIC2a current. Summed up: (§1)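 CHO cells in F12 with 10% fetal bovine serum, cotransfected at ~50% confluence with the individual ASIC subunit cDNA (1.8 µg) plus GFP DNA (0.2 µg) per dish. GFP-positive cells whole-cell patch-clamped 48–72 h after plating, held at −60 mV. Activating pH: 6.0 (ASIC1a, 1b), 5.0 (ASIC2a), 6.5 (ASIC3). Test compound perfused 2 min. Currents normalized to control; IC50 from logistic fit; mean ± S.E.M.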
Background: In patch-clamp work, channel activity is measured electrically.

Another experiment deals with T3, homomeric ASIC3 (Rattus norvegicus, UniProt O35240).
T3 sequence (O35240 1-533): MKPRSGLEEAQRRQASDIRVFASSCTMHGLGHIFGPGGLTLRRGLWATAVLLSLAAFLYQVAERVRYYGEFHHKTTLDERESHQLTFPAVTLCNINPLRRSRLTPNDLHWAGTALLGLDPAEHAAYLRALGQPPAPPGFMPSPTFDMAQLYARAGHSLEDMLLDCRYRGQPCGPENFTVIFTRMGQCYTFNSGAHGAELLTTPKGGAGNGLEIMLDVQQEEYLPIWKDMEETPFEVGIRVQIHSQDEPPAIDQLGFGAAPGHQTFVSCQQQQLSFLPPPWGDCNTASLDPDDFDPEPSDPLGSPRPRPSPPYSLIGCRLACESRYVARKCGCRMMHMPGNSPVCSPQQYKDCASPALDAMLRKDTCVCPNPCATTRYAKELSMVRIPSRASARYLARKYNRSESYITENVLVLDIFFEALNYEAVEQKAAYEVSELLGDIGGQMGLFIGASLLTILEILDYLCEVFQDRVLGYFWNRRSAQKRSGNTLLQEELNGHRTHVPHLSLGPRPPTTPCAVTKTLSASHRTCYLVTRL
Description: ASIC3 current in transfected CHO cells, patch clamp. As to conditions: pH 6.5, read-out: inhibition of ASIC3 current. The experiment is classed as cell-based. A digest of the protocol:
as §1

The subject of experiment [3] is cultured hippocampal neurons. Format: cell-based, mouse. To be noted: 10 µM, current clamp.
The next experiment has as its target T4, homomeric ASIC1b (Rattus norvegicus, UniProt P55926).
T4 sequence (P55926 1-559 isoform P55926-3): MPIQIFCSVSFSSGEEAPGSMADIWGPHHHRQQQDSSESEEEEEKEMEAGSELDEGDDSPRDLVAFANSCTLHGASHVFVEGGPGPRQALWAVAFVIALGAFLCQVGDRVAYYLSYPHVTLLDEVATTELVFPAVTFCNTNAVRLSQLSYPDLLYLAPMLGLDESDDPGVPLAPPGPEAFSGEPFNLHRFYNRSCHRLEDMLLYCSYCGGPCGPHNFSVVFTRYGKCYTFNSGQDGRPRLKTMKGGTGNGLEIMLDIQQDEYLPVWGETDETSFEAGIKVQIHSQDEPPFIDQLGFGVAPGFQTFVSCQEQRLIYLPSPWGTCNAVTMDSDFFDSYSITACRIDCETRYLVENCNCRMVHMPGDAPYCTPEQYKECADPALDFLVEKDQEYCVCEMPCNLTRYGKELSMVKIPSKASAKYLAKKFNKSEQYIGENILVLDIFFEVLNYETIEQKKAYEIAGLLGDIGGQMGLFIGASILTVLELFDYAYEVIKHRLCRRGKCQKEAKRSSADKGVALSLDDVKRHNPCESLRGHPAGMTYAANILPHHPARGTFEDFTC
Description: ASIC1b current in transfected CHO cells, patch clamp. The experiment is classed as cell-based. As to conditions: pH 6, read-out: inhibition of ASIC1b current. Summed up: as §1

The next experiment has as its target T5, homomeric ASIC1a (Rattus norvegicus, UniProt P55926).
T5 sequence (P55926 1-526): T1 sequence (P55926 1-526)
As to the kind of experiment: ASIC1a current in transfected CHO cells, patch clamp. Format: cell-based. Summed up: as §1

A further experiment has as its system ENaC. As to conditions: read-out: IC50 on ENaC; very weak inhibition; ref Ugawa et al., 2007; cited from earlier work.
[4] abbreviates: 200 µM, cultured hippocampal neurons.

“Also recorded” adds a separate entry of the source.

On to `N=C(N)NC(=O)c1nc(Cl)c(N)nc1N` [Amiloride], for which the concentration for half-maximal inhibition (IC50) (usually the midpoint of a concentration-inhibition curve) in the experiment with ASIC current (read-out: IC50 on ASIC current, ref Waldmann et al., 1997) was 10 to 20 µM. Also, in the experiment on ASIC current (ref Baron et al., 2002), the “concentration required to completely block the neuronal ASIC currents” value is 200 to 500 µM. In [1] (amiloride 80 µM co-applied with pH 5.8), the “effect on desensitization of ASIC current” value is on record as “did not accelerate; also recorded: little effect”. The “desensitization time constant of ASIC currents” value in experiment [1] (amiloride 80 µM co-applied with pH 5.8, control 0.83 ± 0.15 s) is 0.72 ± 0.14 s.

With `CC1(C)[C@@H](OC(=O)CCC(=O)O)CC[C@]2(C)[C@H]3C(=O)C=C4[C@@H]5C[C@@](C)(C(=O)O)CC[C@]5(C)CC[C@@]4(C)[C@]3(C)CC[C@@H]12` [Carbenoxolone], the “effect on ASIC currents” value in [1] (setting [4]) was “failed to inhibit; also recorded: did not inhibit”.

In the case of `N=C(N)c1ccc(-c2cc3ccc(C(=N)N)cc3[nH]2)cc1` [DAPI, 4′,6-diamidino-2-phenylindole], the “block of ASIC1a currents in oocytes” value at ASIC1a was “almost completely”. In experiment [2], the “effect on ENaC activities” value was “did not inhibit; also recorded: ineffective” and the “relative current of ENaC with compound” value is 0.98 ± 0.04. Moreover, in experiment [1], the “Inhibition (potency), grade in words” value was “Strong inhibition” and the “effect on rates of desensitization of ASIC currents” value (“effect on rates” for short) is on record as “did not have marked effects”.

In the case of `N=C(N)c1ccc(/N=N/Nc2ccc(C(=N)N)cc2)cc1` [Diminazene], the inhibition (commonly the change of the read-out against control, counted positive when it falls) at 3 µM is 51 ± 6.1% on homomeric ASIC2a; 74 ± 0.6% on homomeric ASIC3; 92 ± 0.5% at homomeric ASIC1b; 39 ± 3.8% at homomeric ASIC1a (CHO, pH 6, read-out: inhibition of ASIC1a current). For the same molecule, the “block of ASIC1a currents in oocytes” value at ASIC1a was “almost completely”. In addition, the “effect on low pH-induced depolarization and excitation” value in [3] is recorded as “dramatically attenuated; also recorded: markedly attenuated”. Further, the “effect on ENaC activities” value in [2] is on record as “did not inhibit; also recorded: ineffective”. Besides, the “relative current of ENaC with compound” value in [2] turned out to be 1.11 ± 0.05. At homomeric ASIC1a, this molecule came in with an IC50 of around 3 µM. Further, the “desensitization time constant of ASIC currents” value stood at 0.4 ± 0.1 s in experiment [1] (1 µM by perfusion, control 1.7 ± 0.2 s) and 0.4 ± 0.1 s in [1] (diminazene 3 µM co-applied with pH 5.8, control 1.6 ± 0.3 s). Besides, the “Inhibition (potency), grade in words” value in [1] is reported as “Strong inhibition”.

With `N=C(N)c1ccc(/C=C/c2ccc(C(=N)N)cc2O)cc1` [Hydroxystilbamidine], the “effect on ENaC activities” value in experiment [2] (listed as HSB) is recorded as “did not inhibit”. For the same molecule, in experiment [2], the “relative current of ENaC with compound” value was 1.02 ± 0.04. For the same molecule, in [1], half-maximal inhibition (IC50) was put at 1.5 µM; the “Inhibition (potency), grade in words” value is reported as “Strong inhibition”; the “effect on rates” value is recorded as “did not have marked effects”.

For the molecule `O=C(Nc1cccc(C2=NCCN2)c1)Nc1cccc(C2=NCCN2)c1` [Imidocarb], in experiment [1] (setting [4]), the “inhibition of ASIC currents” value was “Inhibit 42 ± 7% at 200 µM”.

For `N=C(N)c1ccc2cc(OC(=O)c3ccc(N=C(N)N)cc3)ccc2c1` [Nafamostat], the concentration for half-maximal inhibition (IC50) in the experiment with ENaC was around 1000 µM.

For the molecule `Cn1cc(NC(=O)c2cc(NC(=O)CN=C(N)N)cn2C)cc1C(=O)NCCC(=N)N` [Netropsin], the “effect on ASIC currents” value in experiment [1] (100 µM, cultured hippocampal neurons) is “did not inhibit”; in experiment [1] (concentration not given) it was “without effect; also recorded: failed to inhibit”.

In the case of `N=C(N)c1ccc(OCCCCCOc2ccc(C(=N)N)cc2)cc1` [Pentamidine], the “block of ASIC1a currents in oocytes” value on ASIC1a stood at 77%. Further, in experiment [2], the “effect on ENaC activities” value was “did not inhibit; also recorded: ineffective” and the “relative current of ENaC with compound” value is 1.02 ± 0.03. Further, in [1], the “Inhibition (potency), grade in words” value is listed as “Inhibition” and the “effect on rates” value is “did not have marked effects”.

Regarding `Cc1ccc(C(=O)Nc2ccc(S(=O)(=O)O)c3cc(S(=O)(=O)O)cc(S(=O)(=O)O)c23)cc1NC(=O)c1cccc(NC(=O)Nc2cccc(C(=O)Nc3cc(C(=O)Nc4ccc(S(=O)(=O)O)c5cc(S(=O)(=O)O)cc(S(=O)(=O)O)c45)ccc3C)c2)c1` [suramin], in experiment [1] (500 µM, cultured hippocampal neurons), the “effect on ASIC currents” value is on record as “failed to inhibit”.

Values taken from article PMC3846926 (Neuropharmacology, 2010).
